Results taken from ChEMBL document CHEMBL1926620, “Aza vinyl sulfones: synthesis and evaluation as antiplasmodial agents” (Bioorg Med Chem, 2011).

What was measured:
Plasmodium falciparum = experiment: Antiplasmodial activity against ring stage Plasmodium falciparum W2 infected in human red blood cells after 48 hrs by flow cytometry; type: functional, organism-based; settings: W2, 48 h
[1] = Inhibition of Plasmodium falciparum falcipain-2 using Z-Leu-Arg-AMC as substrate after 10 mins by spectrofluorimetry
How it was run: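 Enzyme at 1 nM in 100 mM sodium acetate pH 6.0, 5 mM DTT, 0.75% DMSO, 25 °C; preincubated 10 min with serial 1:5 compound dilutions (50 µM down to 0.65 nM), then 25 µM Z-Leu-Arg-AMC added; fluorescence read immediately. IC50 from percent inhibition versus no-inhibitor controls.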

Papain = biological target: T1, Papain (Carica papaya, UniProt P00784); experiment: Inhibition of papaya papain using Z-Leu-Leu-Arg-AMC as substrate after 30 mins by spectrofluorometry
T1 sequence (P00784 whole entry): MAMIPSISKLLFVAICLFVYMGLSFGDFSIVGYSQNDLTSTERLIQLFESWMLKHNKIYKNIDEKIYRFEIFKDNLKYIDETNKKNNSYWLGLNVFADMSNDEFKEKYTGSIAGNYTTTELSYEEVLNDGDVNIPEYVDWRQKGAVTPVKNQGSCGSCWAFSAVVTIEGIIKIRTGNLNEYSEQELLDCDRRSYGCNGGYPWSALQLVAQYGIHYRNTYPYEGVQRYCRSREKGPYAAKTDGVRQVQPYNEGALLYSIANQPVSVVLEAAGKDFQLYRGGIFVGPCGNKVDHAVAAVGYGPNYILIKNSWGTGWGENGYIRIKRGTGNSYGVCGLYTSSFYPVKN
How it was run: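 Papain activated in buffer at 5 µg/mL, 10 mM PBS pH 7.4 with 5 mM DTT, 37 °C, inhibitor serial dilutions in DMSO; 30 µM Z-Leu-Leu-Arg-AMC started the reaction (Km 0.4 µM, saturating). Fluorescence (ex 355/em 460 nm) monitored 30 min; E64 positive control; IC50 by non-linear regression of log concentration versus % activity; triplicate.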

COc1c(N[C@@H](CC(C)C)C(=O)NNC(=O)/C=C/S(C)(=O)=O)c(=O)c1=O
IC50 (Plasmodium falciparum): 2.3 µM | IC50 [1]: > 50 µM

COc1c(N[C@@H](CC(C)C)C(=O)NN(Cc2ccccc2)C(=O)/C=C/S(C)(=O)=O)c(=O)c1=O
IC50 (Plasmodium falciparum): > 10 µM | IC50 [1]: > 50 µM

CC(C)C[C@H](NC(=O)OCc1ccccc1)C(=O)NN(CCc1ccccc1)C(=O)/C=C/S(=O)(=O)c1ccccc1
IC50 (Papain): > 50 µM | IC50 (Plasmodium falciparum): > 10 µM

CCCCOc1c(N[C@@H](CC(C)C)C(=O)NN(Cc2ccccc2)C(=O)/C=C/S(=O)(=O)c2ccccc2)c(=O)c1=O
IC50 (Plasmodium falciparum): 1.2 µM | IC50 [1]: > 50 µM

CC(C)C[C@H](NC(=O)N1CCOCC1)C(=O)NNC(=O)/C=C/S(=O)(=O)c1ccccc1
IC50 (Papain): > 50 µM | IC50 (Plasmodium falciparum): > 10 µM

CC(C)C[C@H](NC(=O)OC(C)(C)C)C(=O)NNC(=O)/C=C/S(=O)(=O)c1ccccc1
IC50 (Plasmodium falciparum): 33.5 µM

COc1c(N[C@@H](CC(C)C)C(=O)NN(CCc2ccccc2)C(=O)/C=C/S(=O)(=O)c2ccccc2)c(=O)c1=O
IC50 (Plasmodium falciparum): > 10 µM | IC50 [1]: > 50 µM

CC(C)C[C@H](NC(=O)[C@H]1O[C@@H]1C(=O)O)C(=O)NCCCCN=C(N)N [E-64]
IC50 (Papain): 0.002 µM | IC50 [1]: 0.11 µM

CCCCOc1c(N[C@@H](CC(C)C)C(=O)NN(CCc2ccccc2)C(=O)/C=C/S(=O)(=O)c2ccccc2)c(=O)c1=O
IC50 (Plasmodium falciparum): 4.5 µM | IC50 [1]: > 50 µM

CC(C)C[C@H](NC(=O)OC(C)(C)C)C(=O)NN(CCc1ccccc1)C(=O)/C=C/S(C)(=O)=O
IC50 (Plasmodium falciparum): 46.6 µM | IC50 [1]: > 50 µM

COc1c(N[C@@H](CC(C)C)C(=O)NNC(=O)/C=C/S(=O)(=O)c2ccccc2)c(=O)c1=O
IC50 (Plasmodium falciparum): 3.5 µM | IC50 [1]: > 50 µM

CCCCOc1c(N[C@@H](CC(C)C)C(=O)NNC(=O)/C=C/S(=O)(=O)c2ccccc2)c(=O)c1=O
IC50 (Plasmodium falciparum): 2.6 µM | IC50 [1]: > 50 µM

CC(C)C[C@H](NC(=O)N1CCOCC1)C(=O)NN(CCc1ccccc1)C(=O)/C=C/S(=O)(=O)c1ccccc1
IC50 (Papain): > 50 µM | IC50 (Plasmodium falciparum): 3.4 µM

O=C(N[C@@H](Cc1ccccc1)C(=O)NN(CCc1ccccc1)C(=O)/C=C/S(=O)(=O)c1ccccc1)OCc1ccccc1
IC50 (Papain): > 50 µM | IC50 (Plasmodium falciparum): 9 µM

CC(C)C[C@H](NC(=O)OC(C)(C)C)C(=O)NN(CCc1ccccc1)C(=O)/C=C/S(=O)(=O)c1ccccc1
IC50 (Plasmodium falciparum): 15.4 µM | IC50 [1]: > 50 µM

CC(C)C[C@H](NC(=O)OC(C)(C)C)C(=O)NNC(=O)/C=C/S(C)(=O)=O
IC50 (Plasmodium falciparum): 34.2 µM

O=C(CNC(=O)OCc1ccccc1)NN(CCc1ccccc1)C(=O)/C=C/S(=O)(=O)c1ccccc1
IC50 (Papain): > 50 µM | IC50 (Plasmodium falciparum): > 10 µM

COc1c(N[C@@H](CC(C)C)C(=O)NN(CCc2ccccc2)C(=O)/C=C/S(C)(=O)=O)c(=O)c1=O
IC50 (Plasmodium falciparum): 2.5 µM | IC50 [1]: > 50 µM

CC(C)C[C@H](NC(=O)OC(C)(C)C)C(=O)NN(Cc1ccccc1)C(=O)/C=C/S(=O)(=O)c1ccccc1
IC50 (Plasmodium falciparum): > 50 µM | IC50 [1]: > 50 µM

COc1c(N[C@@H](CC(C)C)C(=O)NN(Cc2ccccc2)C(=O)/C=C/S(=O)(=O)c2ccccc2)c(=O)c1=O
IC50 (Plasmodium falciparum): 0.95 µM | IC50 [1]: > 50 µM

CC(C)C[C@H](NC(=O)OC(C)(C)C)C(=O)NN(Cc1ccccc1)C(=O)/C=C/S(C)(=O)=O
IC50 (Plasmodium falciparum): 21.6 µM | IC50 [1]: > 50 µM
